# In ChEMBL document CHEMBL3588826, “Chimeric derivatives of functionalized amino acids and α-aminoamides: compounds with anticonvulsant activity in seizure models and inhibitory actions on central, peripheral, and cardiac isoforms of voltage-gated sodium channels” (Bioorg Med Chem, 2015):
# Active and inactive are the calls of the source. No cut-off for these calls is given here.
# Tests used:
# Mus musculus = experiment: Anticonvulsant activity in ip dosed albino Carworth Farms No. 1 mouse measured at 0.25 hrs by maximal electroshock seizure test; format: functional; settings: Carworth Farms No. 1, ip
# Method in brief: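 Screened under the NIH anticonvulsant program in male albino Carworth Farms No. 1 mice (ip) and male albino Sprague-Dawley rats (ip or oral). Protection tested by maximal electroshock or 6 Hz (32 mA) psychomotor stimulation.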
# [1] = Protective index, ratio of TD50 for neurotoxicity in ip dosed albino Carworth Farms No. 1 mouse to ED50 for anticonvulsant activity in ip dosed MES albino Carworth Farms No. 1 mouse model; format: toxicity, organism-based; settings: in vivo, read-out: Ratio TD50/ED50
# Method in brief: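 Male albino Carworth Farms No. 1 mice were dosed ip. Protective index = TD50/ED50, the ED50 taken from the ip maximal electroshock test.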
# [2] = Behavioural toxicity in po dosed albino Sprague-Dawley rat measured at 1 hr; format: organism-based; settings: in vivo
# [3] = Protective index, ratio of TD50 for behavioural toxicity in po dosed albino Sprague-Dawley rat to ED50 for anticonvulsant activity in po dosed MES albino Sprague-Dawley rat model; format: organism-based; settings: in vivo, read-out: Ratio TD50/ED50
# Method in brief: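 Male albino Sprague-Dawley rats were dosed ip or orally. Protective index = TD50/ED50, the ED50 taken from maximal electroshock by the same route.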
# [4] = Behavioural toxicity in ip dosed albino Sprague-Dawley rat measured at 2 hrs; format: organism-based; settings: in vivo
# [5] = Inhibition of voltage-gated sodium channel in mouse CAD cells assessed as transition of channels to slow-inactivated state measured at -50 mV by whole cell patch-clamp electrophysiology; format: cell-based
# Method in brief: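 CAD cells were grown in Ham's F12/DMEM with 10% FBS at 37 °C and 5% CO2, with native Na+ currents mostly from Nav1.7. Whole-cell voltage clamp at room temperature across a range of concentrations against 0.1% DMSO. IC50 for induction of slow inactivation was taken from concentration-response curves at −50 mV (also at +20 mV).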
# [6] = molecular target: Sodium channel protein type 1 subunit alpha (Homo sapiens) (UniProt P35498); experiment: Inhibition of human Nav1.1 expressed in HEK293 cells assessed as transition of channels to slow-inactivated state at 10 uM measured at -50 mV by whole cell patch-clamp electrophysiology; format: cell-based
# Method in brief: (§1)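 HEK293 cells stably expressing hNav1.1, rNav1.3, hNav1.7 or hNav1.5 were grown in DMEM with 10% FBS. Recordings were whole-cell voltage clamp at room temperature, with 10 μM compound versus 0.1% DMSO. Slow inactivation at −50 mV was calculated as 1 minus normalized peak INa. Nav1.5 used hyperpolarized protocols. Data are from 5–6 cells.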
# [7] = molecular target: Sodium channel protein type 3 subunit alpha (Rattus norvegicus) (UniProt P08104); experiment: Inhibition of rat Nav1.3 expressed in HEK293 cells assessed as transition of channels to slow-inactivated state at 10 uM measured at -50 mV by whole cell patch-clamp electrophysiology; format: cell-based; method in brief: as §1
# [8] = molecular target: Sodium channel protein type 9 subunit alpha (Homo sapiens) (UniProt Q15858); experiment: Inhibition of human Nav1.7 expressed in HEK293 cells assessed as transition of channels to slow-inactivated state at 10 uM measured at -50 mV by whole cell patch-clamp electrophysiology; format: cell-based; method in brief: as §1
# [9] = molecular target: Sodium channel protein type 5 subunit alpha (Homo sapiens, UniProt Q14524); experiment: Inhibition of human Nav1.5 expressed in HEK293 cells assessed as transition of channels to slow-inactivated state at 10 uM measured at -50 mV by whole cell patch-clamp electrophysiology; format: cell-based; settings: hek293, 10 µM; method in brief: as §1
# Cytochrome P450 2C9 = Cytochrome P450 2C9 (Homo sapiens, UniProt P11712); experiment: Inhibition of human CYP2C9 at 10 uM; format: ADME
# Method in brief: (§2)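 Test compound at 10 μM against a human CYP450 panel (CYP1A2, 2B6, 2C8, 2C9, 2C19, 2D6, 3A4/5). Direct inhibition was measured, and time-dependent inhibition was measured after a 30-min preincubation.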
# Cytochrome P450 3A4 = Cytochrome P450 3A4 (Homo sapiens, UniProt P08684); experiment: Inhibition of human CYP3A4 at 10 uM; format: ADME; method in brief: as §2
# Cytochrome P450 3A5 = Cytochrome P450 3A5 (Homo sapiens, UniProt P20815); experiment: Inhibition of human CYP3A5 at 10 uM; format: ADME; method in brief: as §2
# CYP2C8 = molecular target: T1, CYP2C8 (Homo sapiens, UniProt P10632); experiment: Time-dependent inhibition of human CYP2C8 measured after 30 mins preincubation period; format: ADME; method in brief: as §2
# T1 sequence (P10632 whole entry): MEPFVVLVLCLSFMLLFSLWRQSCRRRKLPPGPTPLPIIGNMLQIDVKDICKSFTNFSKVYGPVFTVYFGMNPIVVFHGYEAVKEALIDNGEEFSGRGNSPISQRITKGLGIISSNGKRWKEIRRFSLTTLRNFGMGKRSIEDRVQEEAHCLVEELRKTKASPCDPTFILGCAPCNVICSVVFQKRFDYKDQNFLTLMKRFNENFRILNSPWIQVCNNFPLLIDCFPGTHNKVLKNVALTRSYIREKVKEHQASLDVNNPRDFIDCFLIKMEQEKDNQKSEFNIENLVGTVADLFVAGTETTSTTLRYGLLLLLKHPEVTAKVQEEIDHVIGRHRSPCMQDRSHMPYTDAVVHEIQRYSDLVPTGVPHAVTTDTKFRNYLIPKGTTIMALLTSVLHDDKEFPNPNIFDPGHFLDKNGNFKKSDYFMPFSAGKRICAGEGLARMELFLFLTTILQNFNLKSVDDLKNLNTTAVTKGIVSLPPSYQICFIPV
# [10] = Half life in Sprague-Dawley rat at 5 mg/kg, iv; format: ADME, organism-based; settings: in vivo
# Method in brief: (§3)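 Pharmacokinetics in Sprague-Dawley rats given a single iv dose of 5 mg/kg or an oral dose of 20 mg/kg.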
# [11] = Ratio of drug level in brain to plasma in Sprague-Dawley rat at 5 mg/kg, iv and 20 mg/kg, po measured after 6 hrs; format: ADME, organism-based; settings: read-out: BPR; method in brief: as §3
# [12] = molecular target: Voltage-gated inwardly rectifying potassium channel KCNH2 (Homo sapiens, UniProt Q12809); experiment: Binding affinity to human ERG at 30 uM by PatchExpress analysis
# Rattus norvegicus [13] = experiment: Toxicity in po dosed Sprague-Dawley rat assessed as coordination in gait administered via gavage; format: organism-based; settings: in vivo
# Method in brief: (§4)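 Non-GLP 7-day repeated-dose study in female Sprague-Dawley rats given oral gavage at 20, 60 and 180 mg/kg/day. Endpoints were weight bearing, gait coordination, respiratory rate, relative organ weights, clinical chemistry and gross pathology, with NOAEL determined.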
# Rattus norvegicus [14] = experiment: Toxicity in po dosed Sprague-Dawley rat assessed as changes in respiratory rate administered via gavage; format: organism-based; settings: in vivo; method in brief: as §4
# Rattus norvegicus [15] = experiment: Toxicity in po dosed Sprague-Dawley rat assessed as increase in liver weight administered via gavage; format: organism-based; settings: in vivo
# Method in brief: (§5)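 Non-GLP repeated-dose study: female Sprague-Dawley rats given compound by oral gavage once daily for 7 days at 20, 60 and 180 mg/kg/day. Endpoints included weight bearing, gait coordination, respiratory rate, relative organ weights (liver, spleen, thymus), clinical chemistry and gross pathology; NOAEL derived.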
# Rattus norvegicus [16] = experiment: Toxicity in po dosed Sprague-Dawley rat assessed as decrease in spleen weight administered via gavage; format: organism-based; settings: in vivo; method in brief: as §4
# Rattus norvegicus [17] = experiment: Toxicity in po dosed Sprague-Dawley rat assessed as gross pathological changes administered via gavage; format: organism-based; settings: in vivo; method in brief: as §5
# Sodium channel protein type 3 subunit alpha (Rattus norvegicus), sequence (P08104 whole entry): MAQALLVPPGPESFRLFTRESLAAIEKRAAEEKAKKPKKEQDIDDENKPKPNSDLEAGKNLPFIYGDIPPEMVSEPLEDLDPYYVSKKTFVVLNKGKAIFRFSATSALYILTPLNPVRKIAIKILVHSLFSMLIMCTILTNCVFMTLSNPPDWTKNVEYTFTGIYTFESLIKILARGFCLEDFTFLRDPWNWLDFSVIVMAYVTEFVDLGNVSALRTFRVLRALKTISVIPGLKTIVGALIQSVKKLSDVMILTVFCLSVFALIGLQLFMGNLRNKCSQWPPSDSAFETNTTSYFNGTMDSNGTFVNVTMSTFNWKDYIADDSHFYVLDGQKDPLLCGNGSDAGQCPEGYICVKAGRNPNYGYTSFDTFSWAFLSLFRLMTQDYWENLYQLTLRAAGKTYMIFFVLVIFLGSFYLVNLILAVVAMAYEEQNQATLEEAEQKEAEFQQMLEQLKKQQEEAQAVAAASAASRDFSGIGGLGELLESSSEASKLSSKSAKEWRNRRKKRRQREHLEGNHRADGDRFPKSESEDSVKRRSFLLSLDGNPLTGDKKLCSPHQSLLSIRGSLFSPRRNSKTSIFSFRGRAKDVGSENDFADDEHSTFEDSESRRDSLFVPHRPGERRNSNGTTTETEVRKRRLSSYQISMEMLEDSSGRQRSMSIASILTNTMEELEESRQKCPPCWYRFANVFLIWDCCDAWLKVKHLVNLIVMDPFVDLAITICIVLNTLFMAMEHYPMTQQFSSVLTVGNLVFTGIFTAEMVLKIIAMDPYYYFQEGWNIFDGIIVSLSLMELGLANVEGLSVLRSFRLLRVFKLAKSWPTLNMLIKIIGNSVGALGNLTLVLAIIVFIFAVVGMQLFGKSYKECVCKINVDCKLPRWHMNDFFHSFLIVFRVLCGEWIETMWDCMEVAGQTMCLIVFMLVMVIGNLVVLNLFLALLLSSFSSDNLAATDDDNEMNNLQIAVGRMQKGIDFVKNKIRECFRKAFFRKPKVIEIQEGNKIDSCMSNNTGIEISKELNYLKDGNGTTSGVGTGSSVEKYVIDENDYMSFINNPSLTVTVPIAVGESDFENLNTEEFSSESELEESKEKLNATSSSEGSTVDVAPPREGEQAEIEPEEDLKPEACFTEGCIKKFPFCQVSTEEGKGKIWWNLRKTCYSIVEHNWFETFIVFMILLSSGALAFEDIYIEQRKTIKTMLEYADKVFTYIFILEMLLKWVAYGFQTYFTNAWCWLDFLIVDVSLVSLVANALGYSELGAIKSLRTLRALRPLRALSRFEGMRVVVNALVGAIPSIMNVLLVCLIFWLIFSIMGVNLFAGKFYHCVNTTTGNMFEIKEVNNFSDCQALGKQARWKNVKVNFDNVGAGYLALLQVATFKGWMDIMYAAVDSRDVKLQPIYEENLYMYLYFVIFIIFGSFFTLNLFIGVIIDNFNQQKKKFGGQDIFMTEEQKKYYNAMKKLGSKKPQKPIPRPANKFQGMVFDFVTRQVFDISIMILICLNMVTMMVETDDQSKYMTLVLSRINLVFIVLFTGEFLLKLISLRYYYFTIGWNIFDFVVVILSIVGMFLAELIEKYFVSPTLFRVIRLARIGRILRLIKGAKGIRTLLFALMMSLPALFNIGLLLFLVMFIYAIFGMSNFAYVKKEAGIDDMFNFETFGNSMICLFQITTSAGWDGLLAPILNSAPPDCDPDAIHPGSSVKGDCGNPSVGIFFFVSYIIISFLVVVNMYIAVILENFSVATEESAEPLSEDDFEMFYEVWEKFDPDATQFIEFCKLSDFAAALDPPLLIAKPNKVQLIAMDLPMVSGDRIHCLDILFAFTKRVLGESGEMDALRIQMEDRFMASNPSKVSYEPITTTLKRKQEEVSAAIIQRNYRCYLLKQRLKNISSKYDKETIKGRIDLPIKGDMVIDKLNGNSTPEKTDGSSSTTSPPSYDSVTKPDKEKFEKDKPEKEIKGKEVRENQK
# Sodium channel protein type 9 subunit alpha (Homo sapiens), sequence (Q15858 whole entry, looked up): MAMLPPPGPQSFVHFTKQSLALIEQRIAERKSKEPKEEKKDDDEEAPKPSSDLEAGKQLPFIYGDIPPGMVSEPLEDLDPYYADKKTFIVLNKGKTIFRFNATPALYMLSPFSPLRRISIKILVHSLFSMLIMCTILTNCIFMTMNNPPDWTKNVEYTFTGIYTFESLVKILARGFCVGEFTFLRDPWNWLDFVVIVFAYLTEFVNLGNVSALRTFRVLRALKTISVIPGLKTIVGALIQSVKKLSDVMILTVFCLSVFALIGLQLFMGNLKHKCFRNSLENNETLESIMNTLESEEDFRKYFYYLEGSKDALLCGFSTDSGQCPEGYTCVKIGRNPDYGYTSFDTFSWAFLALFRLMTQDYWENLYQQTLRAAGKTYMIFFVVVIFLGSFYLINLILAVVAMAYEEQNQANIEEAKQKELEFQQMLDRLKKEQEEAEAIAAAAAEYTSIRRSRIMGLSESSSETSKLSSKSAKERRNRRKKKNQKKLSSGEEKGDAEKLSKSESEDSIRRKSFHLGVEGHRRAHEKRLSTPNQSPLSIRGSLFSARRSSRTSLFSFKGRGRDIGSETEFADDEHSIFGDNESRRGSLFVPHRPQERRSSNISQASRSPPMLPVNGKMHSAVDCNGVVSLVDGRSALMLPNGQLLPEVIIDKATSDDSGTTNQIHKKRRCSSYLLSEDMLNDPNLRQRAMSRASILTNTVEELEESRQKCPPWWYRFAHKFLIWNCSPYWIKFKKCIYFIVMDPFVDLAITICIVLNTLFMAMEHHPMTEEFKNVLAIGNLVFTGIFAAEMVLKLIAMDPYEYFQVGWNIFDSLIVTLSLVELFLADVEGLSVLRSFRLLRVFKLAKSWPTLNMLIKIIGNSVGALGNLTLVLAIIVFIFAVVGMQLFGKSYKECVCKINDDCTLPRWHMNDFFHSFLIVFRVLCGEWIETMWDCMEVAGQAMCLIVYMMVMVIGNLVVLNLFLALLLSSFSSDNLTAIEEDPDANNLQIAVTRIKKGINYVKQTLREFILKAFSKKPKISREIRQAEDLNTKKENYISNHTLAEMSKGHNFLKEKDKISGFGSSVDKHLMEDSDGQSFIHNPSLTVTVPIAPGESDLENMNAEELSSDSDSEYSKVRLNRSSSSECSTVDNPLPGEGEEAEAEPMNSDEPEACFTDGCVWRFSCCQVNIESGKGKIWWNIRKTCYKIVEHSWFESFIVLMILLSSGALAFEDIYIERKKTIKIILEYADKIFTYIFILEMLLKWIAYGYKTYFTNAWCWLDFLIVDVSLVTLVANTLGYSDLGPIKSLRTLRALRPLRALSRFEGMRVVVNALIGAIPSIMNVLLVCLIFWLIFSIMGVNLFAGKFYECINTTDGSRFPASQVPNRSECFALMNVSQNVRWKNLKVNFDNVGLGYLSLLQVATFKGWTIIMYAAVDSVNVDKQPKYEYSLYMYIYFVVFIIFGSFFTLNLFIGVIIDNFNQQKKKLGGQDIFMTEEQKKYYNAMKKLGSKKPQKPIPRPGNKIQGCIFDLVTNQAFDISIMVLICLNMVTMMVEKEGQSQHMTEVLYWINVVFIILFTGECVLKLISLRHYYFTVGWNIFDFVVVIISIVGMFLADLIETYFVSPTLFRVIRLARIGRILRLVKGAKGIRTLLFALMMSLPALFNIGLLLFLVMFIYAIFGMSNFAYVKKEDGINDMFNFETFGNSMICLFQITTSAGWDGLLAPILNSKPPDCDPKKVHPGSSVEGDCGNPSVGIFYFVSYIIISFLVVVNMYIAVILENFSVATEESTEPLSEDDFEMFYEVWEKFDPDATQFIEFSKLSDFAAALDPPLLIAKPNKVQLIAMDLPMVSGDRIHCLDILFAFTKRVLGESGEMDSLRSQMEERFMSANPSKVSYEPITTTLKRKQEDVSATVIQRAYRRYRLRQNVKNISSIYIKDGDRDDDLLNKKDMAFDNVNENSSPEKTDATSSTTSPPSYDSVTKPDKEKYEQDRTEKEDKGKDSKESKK
# Cytochrome P450 2C9, sequence (P11712 whole entry): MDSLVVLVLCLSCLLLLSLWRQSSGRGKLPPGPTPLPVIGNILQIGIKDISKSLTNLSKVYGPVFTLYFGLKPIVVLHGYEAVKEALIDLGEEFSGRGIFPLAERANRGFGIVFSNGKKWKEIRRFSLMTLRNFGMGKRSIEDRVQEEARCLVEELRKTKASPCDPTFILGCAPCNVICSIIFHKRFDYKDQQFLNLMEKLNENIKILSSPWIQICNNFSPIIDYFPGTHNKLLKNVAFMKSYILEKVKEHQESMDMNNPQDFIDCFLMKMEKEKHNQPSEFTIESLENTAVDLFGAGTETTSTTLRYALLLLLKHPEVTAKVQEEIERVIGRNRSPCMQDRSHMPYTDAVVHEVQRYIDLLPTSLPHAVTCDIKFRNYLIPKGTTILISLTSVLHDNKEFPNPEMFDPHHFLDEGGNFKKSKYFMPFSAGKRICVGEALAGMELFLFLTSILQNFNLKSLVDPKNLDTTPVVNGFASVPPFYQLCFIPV
# Cytochrome P450 3A4, sequence (P08684 whole entry): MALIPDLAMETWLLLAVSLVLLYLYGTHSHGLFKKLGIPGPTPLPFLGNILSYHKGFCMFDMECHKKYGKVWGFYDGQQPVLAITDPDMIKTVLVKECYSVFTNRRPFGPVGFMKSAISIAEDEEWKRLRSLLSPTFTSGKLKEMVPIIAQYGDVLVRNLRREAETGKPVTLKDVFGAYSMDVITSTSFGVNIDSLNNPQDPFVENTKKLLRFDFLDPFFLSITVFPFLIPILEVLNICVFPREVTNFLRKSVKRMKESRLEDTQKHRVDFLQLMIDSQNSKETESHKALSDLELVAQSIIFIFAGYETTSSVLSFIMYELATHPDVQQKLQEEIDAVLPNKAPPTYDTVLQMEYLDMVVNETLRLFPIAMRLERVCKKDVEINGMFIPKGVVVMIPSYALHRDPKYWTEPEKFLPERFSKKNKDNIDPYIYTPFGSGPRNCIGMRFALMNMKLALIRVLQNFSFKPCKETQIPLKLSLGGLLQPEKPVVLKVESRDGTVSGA
smiles,measurement,setting,value
COC[C@@H](NC(C)=O)C(=O)NCc1ccc(Oc2cccc(OC(F)(F)F)c2)cc1,ED50,Mus musculus,6.5 mg/kg
same,selectivity ratio,[1],6.2
same,TD50 at 1 h,[2],240 mg/kg
same,selectivity ratio,[3],29
same,TD50 at 2 h,[4],54 mg/kg
same,IC50,[5],700 nM
same,inhibition,[6],Active
same,inhibition,[7],Active
same,inhibition,[8],Active
same,inhibition (INH),[9],Active
same,inhibition (INH),Cytochrome P450 2C9,Not Active
same,inhibition (INH),Cytochrome P450 3A4,Not Active
same,inhibition (INH),Cytochrome P450 3A5,Not Active
same,inhibition at 0.5 h,CYP2C8,16%
same,half-life,[10],1.75 h
same,Kp at 6 h,[11],1.2
same,Activity,[12],Not Active
same,Activity,Rattus norvegicus [13],Toxic
same,Activity,Rattus norvegicus [14],Toxic
same,Activity,Rattus norvegicus [15],Toxic
same,Activity,Rattus norvegicus [16],Toxic
same,Activity,Rattus norvegicus [17],Toxic
